This is an account of results in ChEMBL document CHEMBL2057069, “Benzoxazole and benzothiazole amides as novel pharmacokinetic enhancers of HIV protease inhibitors” (Bioorg Med Chem Lett, 2012).

The nature of data set [1]: AUC (0 to infinity) in dog at 7.5 mg/kg, po. The format is ADME, organism-based, Canis lupus familiaris. Also noted: time infinity, dose 7.5 mg/kg, route oral. The following applies: plasma. Put shortly:
(§1)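 Drug–drug interaction study in dogs, n = 3. The booster was given orally at 7.5 mg/kg as a PEG400 solution, 5 min before oral darunavir at 30 mg/kg. Darunavir plasma Cmax and AUC0–∞ were measured, with fold increase calculated against darunavir dosed alone.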

Data set [2] in a line: Cmax in dog at 7.5 mg/kg, po. As to conditions: in vivo. More on the design: dose 7.5 mg/kg, route oral. The class given is ADME, organism-based, Canis lupus familiaris. Put shortly:
as §1

Data set [3] has as its system Canis familiaris. The data set is described as follows: Enhancement of darunavir AUC (0 to infinity) in dog at 7.5 mg/kg, po administered 5 mins prior to darunavir co-administration. The format is ADME, organism-based, Canis lupus familiaris. Also noted: dose 7.5 mg/kg, route oral. As to conditions: in vivo.
Data set [4] concerns Canis familiaris. Kind of data set: Enhancement of darunavir Cmax in dog at 7.5 mg/kg, po administered 5 mins prior to darunavir co-administration. The format is ADME, organism-based, Canis lupus familiaris. More on the design: dose 7.5 mg/kg, route oral. The following applies: in vivo.
The nature of data set [5]: Absolute oral bioavailability in dog at 10 mg/kg administered as single dose. The class given is ADME, organism-based, Canis lupus familiaris. The following applies: in vivo. Put shortly: (§2)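 Single oral dose of 10 mg/kg given to rats and dogs, n = 3 per species. Plasma Cmax, Tmax, AUC0–∞ and absolute oral bioavailability were derived from the plasma profiles.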
Data set [6] in a line: AUC (0 to infinity) in dog at 10 mg/kg, po administered as single dose. The class given is ADME, organism-based, Canis lupus familiaris. More on the design: time infinity, dose 10 mg/kg, route oral. As to conditions: plasma. The procedure, abridged: as §2
The nature of data set [7]: Tmax in dog at 10 mg/kg, po administered as single dose. The format is ADME, organism-based, Canis lupus familiaris. Also noted: dose 10 mg/kg, route oral. The following applies: in vivo. Put shortly: as §2
Data set [8] can be described thus: Cmax in dog at 10 mg/kg, po administered as single dose. The format is ADME, organism-based, Canis lupus familiaris. Also noted: dose 10 mg/kg, route oral. As to conditions: in vivo. Put shortly:
as §2

Data set [9] in a line: Absolute oral bioavailability in rat at 10 mg/kg administered as single dose. The following applies: in vivo. The format is ADME, organism-based. The procedure, abridged:
as §2

The nature of data set [10]: AUC (0 to infinity) in rat at 10 mg/kg, po administered as single dose. The format is ADME, organism-based. Also noted: time infinity, dose 10 mg/kg, route oral. The following applies: plasma.
Data set [11] in a line: Tmax in rat at 10 mg/kg, po administered as single dose. The class given is ADME, organism-based. The following applies: in vivo. Also noted: dose 10 mg/kg, route oral. Put shortly: as §2
The nature of data set [12]: Cmax in rat at 10 mg/kg, po administered as single dose. The format is ADME, organism-based. More on the design: dose 10 mg/kg, route oral. The following applies: in vivo. Put shortly: as §2
Data set [13] in a line: Apparent permeability across human Caco2 cells at 10 uM at pH 7.4 after 60 mins. The format is ADME, cell-based. The following applies: Caco-2, pH 7.4. The procedure, abridged: (§3)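 Caco-2 monolayers were exposed to compound at 10 µM and sampled after 60 min of incubation, at pH 5.5 or pH 7.4. Apparent permeability was measured in the absorptive and secretory directions, with efflux expressed as the secretory/absorptive ratio.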
In general terms: Passage across Caco-2 layers is used to estimate intestinal permeability.

Data set [14] is described as follows: Apparent permeability across human Caco2 cells at 10 uM at pH 5.5 after 60 mins. The format is ADME, cell-based. As to conditions: Caco-2, pH 5.5. Put shortly: as §3
Data set [15] has as its system Human immunodeficiency virus 1. Kind of data set: Antiviral activity against wild type HIV1 3B infected in human MT4 LTR-EGFP cells by EGFP reporter gene assay. The class given is functional, organism-based. The following applies: Human immunodeficiency virus 1, 3B. In general terms: Reporter assays use an easily measured gene product as a stand-in for the process of interest.

Data set [16] can be described thus: Efflux ratio of apparent permeability of the compound from basal to apical to apical to basal side of human Caco2 cells at 10 uM at pH 7.4 after 60 mins. The following applies: Caco-2, pH 7.4. The class given is ADME, cell-based. Put shortly:
(§4)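 Caco-2 monolayers; test compound at 10 µM; apparent permeability measured in secretory and absorptive directions at pH 5.5 and at pH 7.4, read after 60 min incubation; transport polarity taken as P_secretory/P_absorptive.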

Data set [17] can be described thus: Efflux ratio of apparent permeability of the compound from basal to apical to apical to basal side of human Caco2 cells at 10 uM at pH 5.5 after 60 mins. The format is ADME, cell-based. As to conditions: Caco-2, pH 5.5. Put shortly: as §4
The target of a further data set is Cytochrome P450 3A4 (Homo sapiens, UniProt P08684). Kind of data set: Inhibition of CYP3A4 in human liver microsomes using midazolam as substrate after 10 mins by LC/MS/MS analysis. In general terms: Microsomes from liver hold many membrane-bound enzymes, among them those of drug oxidation.
Sequence of Cytochrome P450 3A4 (P08684 whole entry): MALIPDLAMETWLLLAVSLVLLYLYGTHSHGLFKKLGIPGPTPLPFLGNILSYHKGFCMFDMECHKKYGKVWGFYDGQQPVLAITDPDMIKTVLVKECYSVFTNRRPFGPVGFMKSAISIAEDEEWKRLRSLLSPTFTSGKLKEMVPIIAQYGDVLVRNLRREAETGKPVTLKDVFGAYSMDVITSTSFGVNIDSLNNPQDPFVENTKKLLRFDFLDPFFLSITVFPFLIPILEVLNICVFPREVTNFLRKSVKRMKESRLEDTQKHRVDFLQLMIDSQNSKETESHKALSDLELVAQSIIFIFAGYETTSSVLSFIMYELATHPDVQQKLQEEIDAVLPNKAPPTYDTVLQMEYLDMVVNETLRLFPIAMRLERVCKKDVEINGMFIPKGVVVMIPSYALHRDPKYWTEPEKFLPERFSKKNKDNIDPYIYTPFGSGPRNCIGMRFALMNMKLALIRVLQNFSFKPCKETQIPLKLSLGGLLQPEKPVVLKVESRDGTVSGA
The species entered for a further data set is Homo sapiens. The data set is described as follows: Inhibition of P-glycoprotein using taxol as substrate.
A short description of data set [18]: Drug metabolism in dog hepatocytes at 2 uM after 2 hrs. The following applies: read-out: Drug metabolism. The format is ADME, cell-based, Canis lupus familiaris, Hepatocyte.

Activity calls are given as the source filed them. The calls are words filed in the database; no cut-off is given here. Bounds are passed on as bounds.

As for `CCN(C)c1nc2ccc(C(=O)N(CC(C)C)C[C@@H](O)[C@H](Cc3ccccc3)NC(=O)OCc3cncs3)cc2o1`, the AUC(0-inf) in data set [1] came out at 2000 ng·h/mL; in [6], 2240 ng·h/mL; in data set [10] it was 970 ng·h/mL. In addition, the peak concentration (Cmax) was 610 ng/mL in data set [2], 1010 ng/mL in data set [8] and 240 ng/mL in data set [12]. Besides, the “fold change (FC)” value in the data set on Canis familiaris [3] is listed as 5; in the data set with Canis familiaris [4], 2. In addition, the bioavailability in data set [5] worked out at 81%; in data set [9] it was 44%. Besides, the time of peak concentration (Tmax) was 30 min in data set [7] and 60 min in data set [11]. Also, the Papp at 1 h, 10 µM in data set [13] came out at 11 ×10⁻⁶ cm/s; in data set [14] it was 10 ×10⁻⁶ cm/s. The same compound returned an EC50 in data set [15] of 71000 nM.
In the case of `CC(C)CN(C[C@@H](O)[C@H](Cc1ccccc1)NC(=O)OCc1cncs1)C(=O)c1ccc2ncsc2c1`, the AUC(0-inf) in data set [1] is 7070 ng·h/mL; in [6], 2240 ng·h/mL; in data set [10] it was 7800 ng·h/mL. The results for the maximum concentration (Cmax) in data set [2], in data set [8] and in data set [12] were 2100 ng/mL, 5200 ng/mL and 2800 ng/mL, respectively. For the same compound, the “fold change (FC)” value was found to be 4.8 in the data set on Canis familiaris [3] and 2 in the data set on Canis familiaris [4]. Further, the bioavailability was found to be 97% in data set [5] and 107% in data set [9]. The results for the Tmax in data set [7] and in [11] were 60 min and 30 min, respectively. In addition, the efflux ratio at 1 h, 10 µM in [16] was 3.6; in data set [17] it was 2. The Papp at 1 h, 10 µM in data set [13] was 9.8 ×10⁻⁶ cm/s; in [14], 11 ×10⁻⁶ cm/s. The IC50 on Cytochrome P450 3A4 amounted to 23 nM. Also, in [15], a half-maximal response (EC50) required 95000 nM.
In turn, `CC(C)CN(C[C@@H](O)[C@H](Cc1cccnc1)NC(=O)OCc1cncs1)C(=O)c1ccc2ncsc2c1` returned a half-maximal inhibitory concentration (IC50) against Cytochrome P450 3A4 of 90 nM. For the same compound, the EC50 in data set [15] was more than 100000 nM.
On Cytochrome P450 3A4, `C#CCN(C)c1nc2ccc(C(=O)N(CC(C)C)C[C@@H](O)[C@H](Cc3ccccc3)NC(=O)OCc3cncs3)cc2o1` showed an IC50 of 30 nM. This compound also registered a half-maximal effective concentration (EC50) in [15] of 48000 nM.
The corresponding values for `Cc1nc2ccc(C(=O)N(CC(C)C)C[C@@H](O)[C@H](Cc3ccccc3)NC(=O)OCc3cncs3)cc2o1` are 52 nM and more than 100000 nM.
On Cytochrome P450 3A4, `CC(C)CN(C[C@@H](O)[C@H](Cc1ccccc1)NC(=O)OCc1cncs1)C(=O)c1ccc2nc(N3CCOCC3)oc2c1` came in with an IC50 of 38 nM. Moreover, the EC50 in data set [15] was more than 100000 nM.
Consider `CC(C)CN(C[C@@H](O)[C@H](Cc1ccccc1)NC(=O)OCc1cncs1)C(=O)c1ccc2nc(N)sc2c1`, for which, in the data set filed under Homo sapiens, the inhibition result was “Active”. The AUC(0-inf) in data set [1] was 6480 ng·h/mL; in data set [6] it was 200 ng·h/mL; in [10], 10 ng·h/mL. Besides, the peak concentration (Cmax) in data set [2] was 2300 ng/mL; in [8], 140 ng/mL; in data set [12], 10 ng/mL. Besides, the “fold change (FC)” value in the data set on Canis familiaris [3] stood at 4.7; in the data set with Canis familiaris [4], 1.8. Besides, in [18], the metabolised at 2 h, 2 µM worked out at 12%. Besides, the bioavailability in [5] worked out at 1.37%; in data set [9] it was 0.82%. Besides, the Tmax in [7] was 60 min; in [11] it was 30 min. The efflux ratio at 1 h, 10 µM in data set [16] was 22; in data set [17], 26. Also, the Papp at 1 h, 10 µM in [13] turned out to be 1.2 ×10⁻⁶ cm/s; in [14], 0.52 ×10⁻⁶ cm/s. Inhibition against Cytochrome P450 3A4 was half-maximal at 19 nM (IC50). Moreover, the concentration for a half-maximal effect (EC50) in [15] was determined as 76000 nM.

Usually AUC(0-inf) stands for the area under the concentration-time curve extrapolated to infinity. Low values mean low exposure, high ones high exposure. As usually defined, the Cmax is the maximum level reached in the sampled fluid or tissue. As a reminder, the Tmax is the time at which the peak concentration occurs. One may read the Papp as a coefficient for how fast a substance crosses the barrier. For orientation: EC50 means the concentration needed to bring the measured effect to its halfway point. For orientation: efflux ratio means the permeability from basolateral to apical divided by that in the opposite direction, in the common usage. What is called IC50 is the concentration that gives 50% inhibition.
